Assay outcomes: PubChem, Broad Institute
This is a sample that favours compounds with a hit; in the whole collection about 3.1% have one here.
DENV2 CPE – DENV2-induced cell death inhibition; CPE inhibition, % at 9.99 µM; actives 1.7% (n = 350,000); DENV2-infected cells, cytopathic effect rescue, plate reader; in the data active means CPE inhibition above about 20%, passing the limit was not always enough; inconclusive means no clear call, values can overlap the other calls; tested in BHK-21 cells
Ecoli rRNA inh – selective bacterial rRNA inhibition in E. coli; AID 720706; E. coli WT GFP vs humanized-ribosome RFP mutants, fluorescence, 24 h; hits give low values; DMSO median 0, no signal -100; actives 1.6% (n = 350,000); GFP signal change (wild-type ribosome), % (no concentration beside the values);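 active means significant combined selectivity score with lowered wild-type GFP, culture density cut under 30%, mutant RFP and density less affected; inactive means any of these conditions unmet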
miR-122 sensor – miR-122 inhibition in Huh7 cells; Huh7 miR-122 Renilla luciferase sensor, 48 h; neutral wells = 0, positive control = 100; actives 0.3% (n = 340,000); activation (reporter increase), % at 12.5 µM;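 active means mean replicate activation score at least 90 and every replicate individually at or above 90; inconclusive means only one of the two criteria met; inactive means neither criterion met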;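 further: higher luciferase means less miR-122 activity so hits act as miR-122 inhibitors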
E-sel inducer – induces E-selectin expression in human endothelial cells. P16581. HUVEC E-selectin immunofluorescence imaging; normalized: neutral wells 0, TNF-alpha wells 100. activation, % at 7.58 µM. actives 0.37% (n = 260,000). AID 686992;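 active means mean E-selectin-positive cell signal at least 10% of the positive control, reached in at least 60% of replicates, without over 20% cell loss; inconclusive means no rule given, readout overlaps actives, possibly toxicity-flagged; inactive means the rest, including those meeting only one limit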
Target sequence (P16581 whole entry, looked up): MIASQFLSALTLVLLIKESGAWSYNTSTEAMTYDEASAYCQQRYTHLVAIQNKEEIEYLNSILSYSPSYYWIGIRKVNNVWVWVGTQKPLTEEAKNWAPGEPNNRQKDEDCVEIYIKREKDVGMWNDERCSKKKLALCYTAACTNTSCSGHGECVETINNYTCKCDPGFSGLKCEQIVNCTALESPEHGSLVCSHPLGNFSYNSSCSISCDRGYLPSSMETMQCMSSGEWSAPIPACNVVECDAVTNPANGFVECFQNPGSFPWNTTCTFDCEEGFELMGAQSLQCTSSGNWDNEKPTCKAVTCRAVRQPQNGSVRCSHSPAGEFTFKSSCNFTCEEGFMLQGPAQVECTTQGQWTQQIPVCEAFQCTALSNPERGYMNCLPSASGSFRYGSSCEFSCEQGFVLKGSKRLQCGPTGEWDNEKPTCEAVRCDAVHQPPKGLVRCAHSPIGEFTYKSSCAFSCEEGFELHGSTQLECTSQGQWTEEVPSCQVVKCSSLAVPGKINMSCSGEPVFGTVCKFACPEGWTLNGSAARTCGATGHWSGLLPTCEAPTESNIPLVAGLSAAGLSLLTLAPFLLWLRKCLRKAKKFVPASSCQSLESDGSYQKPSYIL
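Test system – human umbilical vein endothelial cells (HUVEC), E-selectin induction · Input – 3,000 HUVEC seeded per well · Buffer or medium – EGM-2, gelatin · Compound dosing – single-point compound dose · Detection – immunofluorescence imaging · Measure – percent E-selectin-positive cells · Controls – TNF-alpha high, DMSO low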
Cneo AK release – Cryptococcus neoformans lysis via adenylate kinase release | C. neoformans lysis, adenylate kinase release luminescence, 4 h; normalised: neutral wells 0, clomiphene wells 100 | lysis activity, % at 15 µM | actives 0.2% (n = 360,000);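 active means mean lysis activity across replicates of at least 80%, whatever share of replicates individually reach that level; inactive means mean lysis activity below 80%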
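Material – Cryptococcus neoformans yeast cells · Quantity – 5 × 10^6 yeast cells/mL · Buffer or medium – YPD medium · Compound – single dose · Timing – 4 h static compound exposure, 37 °C, read 1 h post-reagent · Signal – adenylate kinase release luminescence · Read-out basis – lysis from increased AK signal · Benchmarks – Clomiphene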
A number is an active result; - = inactive; ? = inconclusive; . = no result shown; ! = a repeat was not active.

SMILES | DENV2 CPE | Ecoli rRNA inh | miR-122 sensor | E-sel inducer | Cneo AK release
O=C(NCc1ccccc1)c1ccccc1 | 20.4 | . | - | . | -
Cc1cccc(C)c1OCC(O)Cn1ccnc1C (stereo not drawn) | 40 | - | - | - | -
CS(=O)(=O)Nc1ccc2c(c1)[C@@H]1C[C@@H](CC(=O)O)O[C@H](CO)[C@@H]1O2 | - | - | . | - | .
O=C(Nc1ccc(C(=O)Oc2ccccc2)c(O)c1)c1ccccc1 | - | - | . | . | .
COc1ccc(C(C)=NNc2ccc([N+](=O)[O-])cc2S(=O)(=O)Nc2ccccc2C(=O)O)c(OC)c1 | - | -20.1 | - | - | -
Cc1ccc(/C=C2/C(=O)ON=C2c2ccccc2)o1 | 42 | - | . | . | .
O=C(COC(=O)c1ccc(-n2cnnn2)cc1)c1ccc(Br)cc1 | - | - | - | 27 | -
Cn1c(CNS(=O)(=O)c2ccc(Cl)cc2)cc(=O)n(C)c1=O | - | - | - | 97 | -
CN1c2ccc(-c3cccc(F)c3)cc2[C@@H]2[C@@H](CCN2C(=O)c2ccccc2F)[C@H]1CO | - | - | - | - | -
O=C(COC(=O)c1nc(Cl)ccc1Cl)Nc1ccccc1OC(F)F | - | -19 | - | - | -
O=C(Nc1ccc(F)cc1)N1CC(=O)N2[C@H](CO)[C@@H](c3ccc(Br)cc3)[C@@H]2C1 | - | - | . | - | .
Oc1cccc(Oc2ncc(C(F)(F)F)cc2Cl)c1 | - | - | . | 132 | .
CO[C@H]1CN(C)C(=O)c2cc(NC(=O)c3ccccc3F)ccc2OC[C@H](C)N(CC2CCOCC2)C[C@H]1C | 81 | - | . | - | 98
C[C@H](CO)N1C[C@H](C)[C@H](CN(C)Cc2ccccc2)Oc2c(NS(=O)(=O)c3ccc(Cl)cc3)cccc2C1=O | - | - | - | - | -
C[C@@H]1CN([C@@H](C)CO)C(=O)c2cc(-c3ccccc3)cnc2O[C@@H]1CN(C)C(=O)NC1CCCC1 | - | - | - | - | -
CCN1C(=O)[C@H]2[C@@H](c3ccc(C)cc3)N[C@]3(CCCN(Cc4ccc(C)cc4)C3=O)[C@H]2C1=O | - | . | - | . | -
CO[C@@H]1CN(C)C(=O)c2cc(NC(=O)CC(F)(F)F)ccc2OC[C@@H](C)N(S(=O)(=O)c2cn(C)cn2)C[C@H]1C | - | - | . | - | -
C[C@H]1CN([C@@H](C)CO)C(=O)Cc2cc(NS(=O)(=O)c3cn(C)cn3)ccc2O[C@H]1CN(C)Cc1ccc(Oc2ccccc2)cc1 | - | - | - | - | -
CC(C)NC(=O)N(C)C[C@H]1OCc2cnnn2CCCC(=O)N([C@H](C)CO)C[C@@H]1C | 91.8! | - | - | - | -
COc1ccc2c3c(n(C)c2c1)[C@@H](CO)NCC31CCN(S(=O)(=O)c2cccc(C)c2)CC1 | 38.6 | - | . | - | .
CC1CCN(c2ccc3c(c2)S(=O)(=O)c2cccc(C(=O)NC4CCCCC4)c2C3=O)CC1 | 33.6 | - | . | - | -
COCC(=O)N1CCCCN2[C@@H](CO)[C@@H](c3ccc(C#Cc4cccnc4)cc3)[C@@H]2C1 | - | - | - | - | -
C[C@@H]1CN([C@@H](C)CO)C(=O)c2cccc(N(C)C)c2O[C@H]1CN(C)C(=O)Nc1ccccc1 | 30 | - | - | - | -
CCc1ccc(NC(=O)C(C)OC(=O)c2ccc(N3CCCC3)c([N+](=O)[O-])c2)cc1 (stereo not drawn) | - | - | . | 26 | .
N=c1c2c(-c3ccccc3)c(-c3ccccc3)n(Cc3ccco3)c2ncn1CCCO | - | -52 | - | - | -
SMILES | DENV2 CPE | Ecoli rRNA inh | miR-122 sensor | E-sel inducer | Cneo AK release
COc1ccc(N(Cc2ccccc2)S(=O)(=O)c2cccc(C(=O)NC3=NCCS3)c2)cc1 | . | . | 119 | . | -
O=C(O)CNC(=O)C1(N2C(=O)c3ccccc3C2=O)CCCC1 | - | - | 100 | - | -
CC=Cc1ccc2n(c1=O)C[C@@H]1[C@@H](CO)[C@H](C(=O)N3CCOCC3)[C@H]2N1CC1CCCC1 (mixture of isomers) | 36 | - | . | - | -
CCOc1cc(S(=O)(=O)Nc2cc(C)cc(C)c2)ccc1Cl | . | . | 118.2 | . | .
C[C@H](CO)N1C[C@H](C)[C@@H](CN(C)Cc2cccnc2)Oc2ncc(C#CC3(O)CCCC3)cc2C1=O | - | - | - | - | -
Cc1cc(C)cc(C(O)c2ncc(-c3ccc4ccccc4c3)[nH]2)c1 (stereo not drawn) | - | - | - | - | -
CC(=O)Nc1cccc2c1Cc1ccccc1-2 | . | . | - | . | -
CO[C@H]1CN(C)C(=O)c2ccc(NC(=O)C3CC3)cc2OC[C@H](C)N(C(=O)C2CCCCC2)C[C@@H]1C | . | - | . | . | .
